The values below come from publication PMC3117328 (Chemistry & biology, 2009).

Data set [1] addresses EF-G GTPase (70S ribosomes) (Escherichia coli, UniProt P0A7J7). Put plainly: EF-G GTPase Pi release assay with MDCC-labeled PBP. It is filed as biochemical.
Data set [2] deals with IF2 (70S initiation complex formation) (Escherichia coli, UniProt P0A7J7). Put plainly: IF2^Cy3 fluorescence change assay. The data set is classed as biochemical. Conditions: ThS, NoS at 1.5 µM (Figure 2A); precursors in dose response screen.
Data set [3] deals with Escherichia coli in vitro coupled transcription-translation (GFP synthesis). Put plainly: In vitro coupled transcription-translation. It is filed as biochemical. Conditions: 5 µM ThS, 5 µM NoS, 25 µM GE2270T (Figure 4). In a few lines:
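E. coli lysate-based coupled transcription-translation system expressing GFP, ribosomes ~2 µM, run with or without test compound. After reaction, samples are moved to microtiter plates. GFP fluorescence is imaged on a laser scanner with blue-laser excitation and quantified from the images, with inhibition taken against the no-antibiotic reaction.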

Data set [4] deals with EF-G GTPase (E. coli 70S ribosomes) (Escherichia coli, UniProt P0A7J7). It is filed as biochemical. As to conditions: compound 1 µM; 30 nM 70S ribosomes, 20 µM GTP, 60 nM protein.
The conditions of data set [5]: background statement, no reference given; cited from earlier work.

Chain of EF-G GTPase (70S ribosomes) (P0A7J7 2-142): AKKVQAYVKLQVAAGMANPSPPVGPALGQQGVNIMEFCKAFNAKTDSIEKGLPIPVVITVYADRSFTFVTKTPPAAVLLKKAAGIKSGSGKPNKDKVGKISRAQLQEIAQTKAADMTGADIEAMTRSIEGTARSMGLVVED
Chain of IF2 (70S initiation complex formation) (P0A7J7 2-142, one chain of several): as the sequence (P0A7J7 2-142) above
Chain of EF-G GTPase (E. coli 70S ribosomes) (P0A7J7 2-142): as above

On to `C/C=C(\NC(=O)c1csc(-c2csc(-c3ccc4c(n3)-c3csc(n3)[C@H]([C@@H](C)O)NC(=O)c3csc(n3)[C@H](C(C)C)NC(=O)c3csc(n3)/C(=C/C)NC(=O)[C@H]([C@@H](C)O)NC(=O)c3csc-4n3)n2)n1)C(=O)NC[C@@H](C)O` [MiC, micrococcin], for which, in data set [1], the EC50 is 110 nM.
Regarding `C=C(NC(=O)c1csc(-c2nc3c(cc2O)-c2nc(cs2)C(=O)N[C@@H]([C@@H](C)O)C(=O)N/C(=C\C)c2nc(cs2)C(=O)N[C@H]2C[C@H](O)C(=O)OCc4cccc5[nH]c(c(C)c45)C(=O)SC[C@H](NC(=O)c4csc2n4)c2nc-3cs2)n1)C(N)=O` [NoS, nosiheptide], in data set [2], the “inhibition of the IF2^Cy3 fluorescence increase on 70SIC formation (in words)” value is reported as “inhibited”. Also, the “inhibition of GFP synthesis in the in vitro TT assay” value (from here on “inhibition of GFP synthesis”) in data set [3] was “potent inhibitors”. The compound also registered an EC50 in data set [1] of 40 nM.
As to `C=C(NC(=O)C(=C)NC(=O)c1csc(C2=N[C@@H]3c4csc(n4)[C@H]4NC(=O)c5csc(n5)[C@H]([C@](C)(O)[C@@H](C)O)NC(=O)[C@H]5CSC(=N5)/C(=C/C)NC(=O)[C@H]([C@@H](C)O)NC(=O)c5csc(n5)[C@]3(CC2)NC(=O)[C@H](C)NC(=O)C(=C)NC(=O)[C@H](C)NC(=O)[C@H]([C@@H](C)CC)N[C@@H]2C=Cc3c([C@H](C)O)cc(nc3[C@H]2O)C(=O)O[C@@H]4C)n1)C(N)=O` [ThS, thiostrepton], in data set [2], the “inhibition of the IF2^Cy3 fluorescence increase on 70SIC formation (in words)” value is recorded as “inhibited”. Moreover, the “inhibition of GFP synthesis” value in data set [3] is listed as “potent inhibitors”. In addition, the “inhibition of EF-G GTPase activity (Malachite Green)” value in data set [4] was “almost completely abolished”. For the same compound, in data set [5], the bioavailability result was “poor”.
For the compound GE2270T, the “inhibition of GFP synthesis” value in data set [3] was “potent inhibitors”.
